Measurements of several laboratories.
Lines come from different studies, so protocols differ.
Cell line: OVCAR-5
Read-out: cell growth or viability

| Structure (SMILES) | test | conditions | measurement | value |
| --- | --- | --- | --- | --- |
| COc1ccccc1/C=C/C(=O)c1ccc(OC)c(S(N)(=O)=O)c1 | SRB | 48 h | GI50 | 2200 nM |
| CC[C@@H]1C=CC(=O)O[C@@H]1C[C@@H](O)[C@H](C)[C@H](O)[C@@H](C)Cc1ccc(F)cc1 | MTT | 48 h | GI50 | 16.5 nM |
| S=C([S][Au-][P+](CCCCCC[P+]([Au-][S]C(=S)n1cccn1)(c1ccccc1)c1ccccc1)(c1ccccc1)c1ccccc1)n1cccn1 | – | – | GI50 | 3630 nM |
| COc1ccc(-c2ccc(-c3ccc(C(=N)N)nc3)s2)cc1 | SRB | – | GI50 | 1670 nM |
| C/C=C/C[C@H](C)[C@@H](OC)[C@@H](C)[C@H](O)C[C@H]1OC(=O)C=C[C@H]1CC | MTT | 48 h | GI50 | 21.9 nM |
| Cc1cc(C)n(C(=S)[S][Au][PH](CCCCCC[PH]([Au][S]C(=S)n2nc(C)cc2C)(c2ccccc2)c2ccccc2)(c2ccccc2)c2ccccc2)n1 | – | – | GI50 | 1210 nM |
| CC[C@@H]1C=CC(=O)O[C@@H]1C[C@@H](O)[C@H](C)[C@H](OC)[C@@H](C)Cc1ccc(F)cc1 | MTT | 48 h | GI50 | 75.3 nM |
| COc1ccc(C(=O)/C=C/c2cccc(Cl)c2)cc1S(N)(=O)=O | SRB | 48 h | GI50 | 1900 nM |
| COc1cccc(Oc2ccccc2NC(=O)CNC(=O)c2cccc3ccccc23)c1 | SRB | 48 h | GI50 | 1120 nM |
| COc1cc(-c2ccc(-c3ccc(C(=N)N)nc3)s2)cc(OC)c1OC | SRB | – | GI50 | 2100 nM |
| CCN1CCN(Cc2ccc(Nc3ncc(F)c(-c4cc(F)c5nc(C)n(C(C)C)c5c4)n3)nc2)CC1 | CCK-8 | – | IC50 | 2500 nM |
